ChEMBL document CHEMBL5357022, “Fluorinated Isoindolinone-Based Glucosylceramide Synthase Inhibitors with Low Human Dose Projections” (ACS Med Chem Lett, 2024)

Columns and labels:
[1] = target: T1, Nuclear receptor subfamily 1 group I member 2 (Homo sapiens, UniProt O75469); assay: Activation of PXR (unknown origin); format: toxicity
T1 sequence (O75469 whole entry): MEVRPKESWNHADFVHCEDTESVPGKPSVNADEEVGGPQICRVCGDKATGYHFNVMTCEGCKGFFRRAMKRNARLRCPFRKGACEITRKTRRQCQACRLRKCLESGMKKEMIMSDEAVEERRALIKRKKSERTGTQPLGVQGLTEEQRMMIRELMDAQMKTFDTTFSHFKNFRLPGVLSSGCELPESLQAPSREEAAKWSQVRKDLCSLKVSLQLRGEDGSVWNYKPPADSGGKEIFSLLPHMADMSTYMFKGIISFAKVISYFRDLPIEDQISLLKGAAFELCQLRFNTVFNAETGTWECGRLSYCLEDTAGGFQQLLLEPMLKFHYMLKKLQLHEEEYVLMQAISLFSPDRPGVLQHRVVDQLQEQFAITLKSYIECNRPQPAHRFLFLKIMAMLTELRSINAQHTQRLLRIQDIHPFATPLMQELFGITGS

PXR (NR1I2) = target: T2, PXR (NR1I2) (Homo sapiens, UniProt O75469); assay: Activation of PXR (unknown origin) assessed as maximal efficacy relative to control; format: toxicity
T2 sequence (O75469 whole entry): T1 sequence (O75469 whole entry)

[2] = Octanol-water partition coefficient, logD of the compound; format: physicochemical
[3] = Intrinsic clearance in Wistar Han rat at 5 mg/kg, po or 2 mg/kg, iv measured after 24 hrs; format: ADME, organism-based; conditions: in vivo
Summary of the method: (§1)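 Wistar Han rats were dosed IV at 2 mg/kg in DMSO/PEG400/H2O 20/60/20 at 1 mL/kg, and PO at 5 mg/kg in PEG400/Tween80/H2O 40/10/50 at 2 mL/kg. Sampling ran to a 24 h end point.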

[4] = Plasma protein binding in dog assessed as unbound fraction; format: ADME, cell-free, Canis lupus familiaris
[5] = Unbound volume of distribution in Beagle dog at 1 mg/kg, po in 10% tween 80 formulation or 0.5 mg/kg, iv measured after 24 hrs; format: ADME, organism-based, Canis lupus familiaris; conditions: in vivo
Summary of the method: (§2)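 Beagle dogs were given 0.5 mg/kg IV in DMSO/PEG400/H2O 20/60/20 at 0.5 mL/kg, and 1 mg/kg PO in a 10% Tween 80 formulation. Sampling ran to a 24 h end point.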

[6] = Unbound brain-to-plasma concentration ratio in rat; format: ADME; conditions: read-out: K(p,uu,brain)
[7] = Plasma protein binding in rat assessed as unbound fraction; format: ADME, cell-free
[8] = MRT in Wistar Han rat at 5 mg/kg, po or 2 mg/kg, iv measured after 24 hrs; format: ADME, organism-based; conditions: in vivo; summary of the method: as §1
[9] = Unbound volume of distribution in Wistar Han rat at 5 mg/kg, po or 2 mg/kg, iv measured after 24 hrs; format: ADME, organism-based; conditions: in vivo; summary of the method: as §1
[10] = MRT in Beagle dog at 1 mg/kg, po in 10% tween 80 formulation or 0.5 mg/kg, iv measured after 24 hrs; format: ADME, organism-based, Canis lupus familiaris; conditions: in vivo; summary of the method: as §2
[11] = […] clearance in Beagle dog at 1 mg/kg, po in 10% tween 80 formulation or 0.5 mg/kg, iv measured after 24 hrs; format: ADME, organism-based, Canis lupus familiaris; conditions: in vivo; summary of the method: as §2
[12] = Oral bioavailability in Beagle dog at 1 mg/kg in 10% tween 80 formulation measured after 24 hrs; format: ADME, organism-based, Canis lupus familiaris; conditions: in vivo; summary of the method: as §2
[13] = Metabolic stability in human hepatocytes assessed as intrinsic clearance; format: ADME, cell-based, Hepatocyte; conditions: read-out: CLH
[14] = Oral bioavailability in Wistar Han rat at 5 mg/kg measured after 24 hrs; format: ADME, organism-based; conditions: in vivo; summary of the method: as §1
[15] = Plasma protein binding in human assessed as unbound fraction; format: ADME, cell-free
[16] = Unbound volume of distribution in Beagle dog at 1 mg/kg, po in 30% captisol formulation or 0.5 mg/kg, iv measured after 24 hrs; format: ADME, organism-based, Canis lupus familiaris; conditions: in vivo
Summary of the method: (§3)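 Beagle dogs were given 0.5 mg/kg IV in DMSO/PEG400/H2O 20/60/20 at 0.5 mL/kg, and 1 mg/kg PO in 30% Captisol at 2 mL/kg. Sampling ran to a 24 h end point.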

[17] = MRT in Beagle dog at 1 mg/kg, po in 30% captisol formulation or 0.5 mg/kg, iv measured after 24 hrs; format: ADME, organism-based, Canis lupus familiaris; conditions: in vivo; summary of the method: as §3
[18] = Oral bioavailability in Beagle dog at 1 mg/kg in 30% captisol formulation measured after 24 hrs; format: ADME, organism-based, Canis lupus familiaris; conditions: in vivo; summary of the method: as §3
[19] = […] clearance in Beagle dog at 1 mg/kg, po in 30% captisol formulation or 0.5 mg/kg, iv measured after 24 hrs; format: ADME, organism-based, Canis lupus familiaris; conditions: in vivo; summary of the method: as §3
[20] = MRT in rat; format: ADME; conditions: in vivo
[21] = Unbound volume of distribution in Wistar Han rat at 4 mg/kg, po measured after 24 hrs; format: ADME, organism-based; conditions: in vivo
Summary of the method: (§4)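 Wistar Han rat PK study with a 24 h end point, using an oral dose of 4 mg/kg.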

[22] = MRT in Wistar Han rat at 4 mg/kg, po measured after 24 hrs; format: ADME, organism-based; conditions: in vivo; summary of the method: as §4
[23] = Clearance in Wistar Han rat at 4 mg/kg, po measured after 24 hrs; format: ADME, organism-based; conditions: in vivo; summary of the method: as §4
[24] = Oral bioavailability in Wistar Han rat at 4 mg/kg measured after 24 hrs; format: ADME, organism-based; conditions: in vivo; summary of the method: as §4
[25] = Intrinsic clearance in Wistar Han rat at 4 mg/kg, po measured after 24 hrs; format: ADME, organism-based; conditions: in vivo; summary of the method: as §4

SMILES | CL [3] | fraction unbound [4] | Kp uu [6] | fraction unbound [7] | MRT [8] | Vdu [9] | CLint scaled [13] | bioavailability [14] | fraction unbound [15] | Vdu [16] | MRT [17] | bioavailability [18] | CL [19] | EC50 [1] | Emax (PXR (NR1I2)) | further results
Cc1nnc(-c2ccc(-c3c(F)cc(F)c4c3C(=O)N([C@@H](C(C)(C)O)C(F)(F)F)C4)cc2)o1 |  |  |  |  |  |  |  |  |  |  |  |  |  | 14 µM | 100% | 
Cc1nnc(-c2ccc(-c3ccc(F)c4c3C(=O)N([C@H](C3CC3)C(C)(C)O)C4)cc2)o1 |  |  |  |  |  |  |  |  |  |  |  |  |  | 8.9 µM | 97% | 
CN1Cc2cc(-c3cccc4c3C(=O)N([C@H](C3CC3)C(C)(C)O)C4)ccc2C1=O |  |  |  |  |  |  |  |  |  |  |  |  |  | > 30 µM | 11% | 
CCOc1ccccc1C(=O)Nc1cccc2c1C(=O)N(CC1CC1)C2 |  |  |  |  |  |  |  |  |  |  |  |  |  | 4.3 µM | 81% | MRT [20]: 1.4 h
Cc1nnc(-c2ccc(-c3c(F)cc(F)c4c3C(=O)N([C@H](C3CC3)C(C)(C)O)C4)cc2)o1 |  |  |  |  |  |  |  |  |  |  |  |  |  | 4.6 µM | 100% | 
Cc1nnc(-c2ccc(-c3c(F)ccc4c3C(=O)N([C@H](C3CC3)C(C)(C)O)C4)cc2)o1 |  |  |  |  |  |  |  |  |  |  |  |  |  | 5.2 µM | 100% | 
Cc1nnc(-c2ccc(-c3c(F)c(F)cc4c3C(=O)N([C@@H](C(C)(C)O)C(F)(F)F)C4)cc2)o1 | 30 mL/min/kg | 0.11 | 0.4 | 0.037 | 9.9 h | 18 L/kg | 4.5 mL/min/kg | 83% | 0.067 | 14 L/kg | 11 h | 79% | 23 mL/min/kg | 12 µM | 80% | logD [2]: 2.7

Now from value to compound, other results behind:

CL [3] | fraction unbound [4] | Kp uu [6] | fraction unbound [7] | MRT [8] | Vdu [9] | CLint scaled [13] | bioavailability [14] | fraction unbound [15] | Vdu [16] | MRT [17] | bioavailability [18] | CL [19] | SMILES | EC50 [1] | Emax (PXR (NR1I2)) | further results
211 mL/min/kg | 0.1 | 0.5 | 0.013 | 3 h | 36 L/kg | 15 mL/min/kg | 100% | 0.032 |  |  |  |  | Cc1nnc(-c2ccc(-c3cccc4c3C(=O)N([C@H](C3CC3)C(C)(C)O)C4)cc2)o1 | 29 µM | 89% | logD [2]: 2.3; Vdu [5]: 9.9 L/kg; MRT [10]: 8.6 h; CL [11]: 13 mL/min/kg; bioavailability [12]: 81%
30 mL/min/kg | 0.2 | 0.2 | 0.038 | 5.7 h | 10 L/kg | 33 mL/min/kg | 36% | 0.098 | 7.1 L/kg | 10 h | 75% | 11 mL/min/kg | Cc1nnc(-c2ccc(-c3c(F)c(F)cc4c3C(=O)N([C@H](C3CC3)C(C)(C)O)C4)cc2)o1 | 6.1 µM | 100% | 
 | 0.2 |  | 0.026 |  |  | 19 mL/min/kg |  | 0.046 | 12 L/kg | 10 h | 100% | 21 mL/min/kg | Cc1nnc(-c2ccc(-c3cc(F)cc4c3C(=O)N([C@H](C3CC3)C(C)(C)O)C4)cc2)o1 | 25 µM | 75% | Vdu [21]: 16 L/kg; MRT [22]: 2.3 h; CL/F [23]: 3 mL/min/kg; bioavailability [24]: 38%; CL [25]: 120 mL/min/kg
169 mL/min/kg | 0.14 | 0.1 | 0.021 | 3.7 h | 36 L/kg | 13 mL/min/kg | 57% | 0.05 | 17 L/kg | 11 h | 64% | 17 mL/min/kg | Cc1nnc(-c2ccc(-c3cc(F)c(F)c4c3C(=O)N([C@H](C3CC3)C(C)(C)O)C4)cc2)o1 |  |  | 
